This passage reports Ki results from ChEMBL document CHEMBL1128682, “Design and synthesis of new naphthalenic derivatives as ligands for 2-[125I]iodomelatonin binding sites” (J Med Chem, 1995).

Where only a bound is given, the exact number is not on record here.

For assay [1], the target named is T1, Melatonin receptor (Gallus gallus, UniProt P49288+P51050+P49285). The assay can be described thus: Competitive binding by the displacement of 2-[125I]- Iodomelatonin binding from melatonin receptors in chicken brain membranes. The format is cell membranes, Membrane. The essentials:
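Whole chicken brain (Redbro, 4 months) homogenized in ice-cold 50 mM Tris-HCl pH 7.4, washed twice by centrifugation, and resuspended at 5 mg protein/mL. Filtration through PEI-soaked glass fiber filters, then gamma counting. Nonspecific binding defined with 10 μM 2-iodomelatonin. Triplicates. Ki from IC50 by Cheng-Prusoff; one or two determinations.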

In assay [2] the target is T1, Melatonin receptor. The experiment in a line: Effect of compound on Melatonin receptor in chicken brain in the presence of MnCl2.
Assay [3] deals with T1, Melatonin receptor. The assay can be described thus: Effect of compound on Melatonin receptor in chicken brain in the presence of GTP-gamma-S.

As for `COc1ccccc1CCNC(C)=O`, at Melatonin receptor [1], the inhibitory constant (Ki) is listed as 213 nM.

On Melatonin receptor [1], `COc1ccc(Br)cc1CCNC(C)=O` gave a Ki of 42 nM.

`CC(=O)NCCc1ccccc1Cl` had a Ki at Melatonin receptor [1] greater than 1000 nM. The same measure, in the same setting: as for `COc1ccc(OC)c(CCNC(=O)C2CC2)c1`, the figure is 386 nM; as for `CC(=O)NCCc1cccc(F)c1`, greater than 1000 nM; as for `CC(=O)NCCc1ccc(Cl)cc1`, greater than 1000 nM. `CCCCC(=O)NCCc1c(OC)ccc2ccccc12` came in with a Ki on Melatonin receptor [1] of 237 nM. Compound `CCCCC(=O)NCCc1cc(OC)ccc1OC` came in with a Ki on Melatonin receptor [1] greater than 1000 nM. On Melatonin receptor [1], `CCC(=O)NCCc1c(OC)ccc2ccc(OC)cc12` came in with a Ki of 0.07 nM. Regarding `COc1cccc(CCNC(C)=O)c1`, the inhibition constant Ki at Melatonin receptor [1] is on record as 253 nM. For `CCC(=O)NCCc1c(OC)ccc2ccccc12`, the figures for the Ki at Melatonin receptor [2], at Melatonin receptor [1] and on Melatonin receptor [3] were 0.297 nM, 0.68 nM and 2.86 nM, respectively. In the case of `COc1ccc2ccccc2c1CC(C)NC(=O)C(F)(F)F` (stereo not given), the Ki at Melatonin receptor [1] was greater than 1000 nM. On to `CCCC(=O)NCCc1c(OC)ccc2ccccc12`, for which the Ki on Melatonin receptor [1] is recorded as 1.37 nM.

In the case of `COc1ccc2ccc(OC)c(CCNC(=O)C(F)(F)F)c2c1`, the Ki at Melatonin receptor [1] stood at 0.4 nM.

`COc1ccc2ccc(OC)c(CCNC(=O)C3CC3)c2c1` displayed a Ki at Melatonin receptor [1] of 0.05 nM. `COc1ccc(C)cc1CCNC(C)=O` came in with a Ki on Melatonin receptor [1] of 192 nM. With `COc1ccc2ccc(OC)c(CCNC(C)=O)c2c1`, at Melatonin receptor [1], the Ki came out at 0.1 nM. Take `COc1ccc2ccccc2c1CC(C)NC(C)=O` (stereo not given): the Ki at Melatonin receptor [1] stood at 421 nM. Compound `COc1ccc(OC)c(CCNC(C)=O)c1` showed a Ki at Melatonin receptor [1] of 69.9 nM. Turning to `CC(=O)NCCc1cccc2ccccc12`, at Melatonin receptor [1], the Ki was determined as 321 nM. `COc1ccc2ccccc2c1CCNC(C)=O` yielded a Ki at Melatonin receptor [1] of 2.68 nM. The same measure, in the same setting: under `CCC(=O)NCCc1cc(Br)ccc1OC` stands 8 nM; under `CC(=O)NCCc1cccc(Cl)c1`, greater than 1000 nM. Take `COc1ccc2ccccc2c1CCNC(=O)C(F)(F)F`: the inhibitory constant (Ki) on Melatonin receptor [1] is reported as 0.54 nM. `CCC(=O)NCCc1cc(OC)ccc1OC` registered a Ki at Melatonin receptor [1] of 17.5 nM.

`CCc1ccc(OC)c(CCNC(C)=O)c1`: at Melatonin receptor [1], the Ki was 217 nM. Regarding `COc1ccc(CCNC(C)=O)cc1`, on Melatonin receptor [1], the Ki is greater than 1000 nM. The compound `COc1ccc2ccccc2c1CCNC(=O)C1CC1` gave a Ki at Melatonin receptor [1] of 19.4 nM.

The Ki is the dissociation constant of the complex between target and ligand, obtained from inhibition or displacement.
